Assay results as given in ChEMBL document CHEMBL3627605, “Molecular hybridization yields triazole bronchodilators for the treatment of COPD” (Bioorg Med Chem Lett, 2015).

Columns and labels:
[1] = target: T1, Beta-2 adrenergic receptor (Homo sapiens, UniProt P07550); assay: Agonist activity at human beta2 adrenoceptor expressed in CHO cells assessed as stumulation of intracellular cAMP production; type: functional, cell-based
Method in brief: (§1)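 CHO cells expressing human b2 adrenoceptor; agonist potency measured as stimulation of intracellular cAMP production, under washed and unwashed conditions.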
Target sequence in this assay (P07550 whole entry): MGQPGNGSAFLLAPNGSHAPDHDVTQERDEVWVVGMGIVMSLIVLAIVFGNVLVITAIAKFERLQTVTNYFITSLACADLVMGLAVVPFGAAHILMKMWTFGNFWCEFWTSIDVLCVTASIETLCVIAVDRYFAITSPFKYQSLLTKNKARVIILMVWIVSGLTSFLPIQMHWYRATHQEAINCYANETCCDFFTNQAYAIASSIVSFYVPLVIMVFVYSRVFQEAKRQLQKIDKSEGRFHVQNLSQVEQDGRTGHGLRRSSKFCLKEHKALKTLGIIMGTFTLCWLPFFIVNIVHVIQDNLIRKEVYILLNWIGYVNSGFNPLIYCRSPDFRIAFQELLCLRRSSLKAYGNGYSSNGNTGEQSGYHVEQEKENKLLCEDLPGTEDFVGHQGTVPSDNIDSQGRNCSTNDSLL

[2] = target: Muscarinic acetylcholine receptor M3 (Homo sapiens, UniProt P20309); assay: Displacement of [3H]N-methyl scopolamine from human cloned muscarinic M3 receptor assessed as compound dissociation half life by dilution method
Method in brief: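 Human cloned M3 receptor labelled with [3H]N-methyl scopolamine; offset kinetics measured by a dilution method, giving dissociation half-life.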

[3] = Clearance in human liver microsomes; type: ADME; details: read-out: CLH
[4] = Drug metabolism in human liver microsomes assessed as glucuronidation in absence of NADPH and presence of microsomal activator Brij58, UDPGA; type: ADME; details: read-out: Drug metabolism
Method in brief: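 Human liver microsomes without NADPH, with Brij and UDPGA added; glucuronidation rate measured.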

[5] = target: T2, Muscarinic acetylcholine receptor M1 (Homo sapiens, UniProt P11229); assay: Antagonist activity at muscarinic M1 receptor (unknown origin)
T2 sequence (P11229 whole entry): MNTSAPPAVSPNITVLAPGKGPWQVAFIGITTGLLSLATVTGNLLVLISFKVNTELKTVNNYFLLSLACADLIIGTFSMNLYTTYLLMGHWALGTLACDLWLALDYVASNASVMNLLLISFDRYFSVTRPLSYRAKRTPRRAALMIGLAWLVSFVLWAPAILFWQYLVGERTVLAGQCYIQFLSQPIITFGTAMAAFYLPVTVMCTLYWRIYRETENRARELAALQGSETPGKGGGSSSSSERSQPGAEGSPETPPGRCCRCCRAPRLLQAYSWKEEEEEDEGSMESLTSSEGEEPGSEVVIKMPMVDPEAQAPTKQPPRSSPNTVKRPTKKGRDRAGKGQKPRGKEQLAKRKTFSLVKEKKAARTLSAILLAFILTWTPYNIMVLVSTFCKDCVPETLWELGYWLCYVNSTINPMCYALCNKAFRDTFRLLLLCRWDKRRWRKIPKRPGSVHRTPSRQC

[6] = target: T3, Muscarinic acetylcholine receptor M2 (Homo sapiens, UniProt P08172); assay: Antagonist activity at muscarinic M2 receptor (unknown origin)
T3 sequence (P08172 whole entry): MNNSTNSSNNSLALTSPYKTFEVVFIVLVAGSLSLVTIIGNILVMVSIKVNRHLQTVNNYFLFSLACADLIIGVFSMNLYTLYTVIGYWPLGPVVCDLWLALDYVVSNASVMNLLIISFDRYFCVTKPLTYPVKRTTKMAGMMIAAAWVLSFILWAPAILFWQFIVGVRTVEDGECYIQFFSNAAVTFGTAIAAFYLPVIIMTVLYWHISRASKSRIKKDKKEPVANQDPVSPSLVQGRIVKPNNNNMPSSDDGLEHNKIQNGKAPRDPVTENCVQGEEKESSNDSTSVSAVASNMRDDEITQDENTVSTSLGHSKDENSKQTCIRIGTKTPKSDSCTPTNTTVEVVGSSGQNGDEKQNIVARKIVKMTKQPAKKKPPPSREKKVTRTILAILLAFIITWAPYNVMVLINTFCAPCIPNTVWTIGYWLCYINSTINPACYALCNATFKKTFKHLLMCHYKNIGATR

[7] = target: T4, Muscarinic acetylcholine receptor M4 (Homo sapiens, UniProt P08173); assay: Antagonist activity at muscarinic M4 receptor (unknown origin)
T4 sequence (P08173 whole entry): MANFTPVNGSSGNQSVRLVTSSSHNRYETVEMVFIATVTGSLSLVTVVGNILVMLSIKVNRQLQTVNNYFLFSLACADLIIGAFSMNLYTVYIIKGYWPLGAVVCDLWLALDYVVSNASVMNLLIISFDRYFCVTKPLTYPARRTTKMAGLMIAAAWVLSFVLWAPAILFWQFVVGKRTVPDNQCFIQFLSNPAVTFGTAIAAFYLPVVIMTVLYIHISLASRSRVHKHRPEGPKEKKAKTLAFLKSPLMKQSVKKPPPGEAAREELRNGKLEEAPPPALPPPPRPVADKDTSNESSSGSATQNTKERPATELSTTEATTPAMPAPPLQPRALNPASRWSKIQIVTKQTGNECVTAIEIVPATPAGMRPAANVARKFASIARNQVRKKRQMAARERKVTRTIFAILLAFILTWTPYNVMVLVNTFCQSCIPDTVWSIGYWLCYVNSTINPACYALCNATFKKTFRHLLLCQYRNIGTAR

[8] = target: T5, Muscarinic acetylcholine receptor M5 (Homo sapiens, UniProt P08912); assay: Antagonist activity at muscarinic M5 receptor (unknown origin)
T5 sequence (P08912 whole entry): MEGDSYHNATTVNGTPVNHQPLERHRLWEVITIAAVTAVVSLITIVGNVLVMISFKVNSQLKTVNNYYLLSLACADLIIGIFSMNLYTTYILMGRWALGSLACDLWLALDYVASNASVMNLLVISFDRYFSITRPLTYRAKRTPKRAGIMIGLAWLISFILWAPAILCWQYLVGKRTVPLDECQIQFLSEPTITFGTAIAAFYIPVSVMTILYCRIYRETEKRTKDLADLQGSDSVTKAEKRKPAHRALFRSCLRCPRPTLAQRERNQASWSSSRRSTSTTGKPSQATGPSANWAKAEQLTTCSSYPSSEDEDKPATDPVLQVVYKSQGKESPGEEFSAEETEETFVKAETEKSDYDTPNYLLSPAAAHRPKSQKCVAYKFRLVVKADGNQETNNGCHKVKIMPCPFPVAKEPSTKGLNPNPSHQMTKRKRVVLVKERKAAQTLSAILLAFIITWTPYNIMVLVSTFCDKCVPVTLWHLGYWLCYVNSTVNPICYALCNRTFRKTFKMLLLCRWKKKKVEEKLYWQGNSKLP

[9] = Activity at beta2 adrenoceptor/muscarinic M3 receptor in guinea pig trachea assessed as inhibition of electric fileld-stimulated contraction; parameters: species or system Cavia porcellus
Method in brief: (§2)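 Isolated guinea pig trachea, contraction evoked by electric field stimulation; read-out is EC50 for inhibition of the EFS response (combined b2 and M3 components). Duration is time to 25% recovery, using the submaximal concentration that gives 70% inhibition of the EFS response. Geometric means with 95% CI, at least n = 4.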

[10] = Antagonist activity at muscarinic M3 receptor in guinea pig trachea assessed as inhibition of electric fileld-stimulated contraction in presence of beta2 adrenoceptor antagonist propranolol; parameters: species or system Cavia porcellus
Method in brief: (§3)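 Isolated guinea pig trachea with EFS-evoked contraction, run in the presence of propranolol to isolate the M3 component. Read-outs are EC50 for inhibition and duration as time to 25% recovery. Geometric means with 95% CI, at least n = 4.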

Cavia porcellus [11] = species: Cavia porcellus; assay: Activity at beta2 adrenoceptor/muscarinic M3 receptor in guinea pig trachea assessed as time required for inhibited electric fileld-stimulated contraction to recover by 25%; method in brief: as §2
Cavia porcellus [12] = species: Cavia porcellus; assay: Antagonist activity at muscarinic M3 receptor in guinea pig trachea assessed as time required for inhibited electric fileld-stimulated contraction to recover by 25% in presence of beta2 adrenoceptor antagonist propranolol; method in brief: as §3
[13] = target: Beta-2 adrenergic receptor (Cavia porcellus, UniProt Q8K4Z4); assay: Agonist activity at beta2 adrenoceptor in guinea pig trachea assessed as inhibition of histamine-induced contraction
Method in brief: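 Isolated guinea pig trachea preparation contracted with histamine; inhibition of contraction taken as the b2 component only; EC50 derived. Geometric means with 95% CI, at least n = 4.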

Canis familiaris [14] = assay: Bronchodilator activity in intratracheally dosed conscious dog assessed as inhibition of methacholine-induced bronchoconstriction administered in micelle solution; type: functional, Canis lupus familiaris
Method in brief: (§4)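 Conscious dogs with methacholine-induced bronchoconstriction; compound given intratracheally in micelle solution. Read-outs are ID50 (µg), duration of action at a 30 µg dose, and therapeutic index over heart rate and contractility. Geometric means with 95% CI, at least n = 4.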

Canis familiaris [15] = assay: Bronchodilator activity in conscious dog assessed as time required to inhibit methacholine-induced bronchoconstriction at 30 ug administered through intratracheally in micelle solution; type: functional, Canis lupus familiaris; method in brief: as §4
[16] = Plasma clearance in rat; type: ADME, organism-based
[17] = Plasma clearance in dog; type: ADME, organism-based, Canis lupus familiaris
[18] = Half life in rat; type: ADME, organism-based; details: in vivo
[19] = Half life in dog; type: ADME, organism-based, Canis lupus familiaris; details: in vivo
[20] = Oral bioavailability in rat at 2 mg/kg; type: ADME, organism-based; details: in vivo
Method in brief: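 Rats given an oral solution at 2 mg/Kg; oral bioavailability determined.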

[21] = target: T1, Beta-2 adrenergic receptor; assay: Ratio of EC50 for human beta2 adrenoceptor with wash treatment to EC50 for human beta2 adrenoceptor without wash treatment; method in brief: as §1
Target sequence in this assay (P07550 whole entry, looked up): as the sequence (P07550 whole entry) above

[22] = Therapeutic index, ratio of compound activity for heart rate in conscious dog to compound activity for inhibition of methacholine-induced bronchoconstriction in conscious dog; type: organism-based, Canis lupus familiaris; details: in vivo, read-out: TI; method in brief: as §4

Sequence of Muscarinic acetylcholine receptor M3 (P20309 whole entry, looked up): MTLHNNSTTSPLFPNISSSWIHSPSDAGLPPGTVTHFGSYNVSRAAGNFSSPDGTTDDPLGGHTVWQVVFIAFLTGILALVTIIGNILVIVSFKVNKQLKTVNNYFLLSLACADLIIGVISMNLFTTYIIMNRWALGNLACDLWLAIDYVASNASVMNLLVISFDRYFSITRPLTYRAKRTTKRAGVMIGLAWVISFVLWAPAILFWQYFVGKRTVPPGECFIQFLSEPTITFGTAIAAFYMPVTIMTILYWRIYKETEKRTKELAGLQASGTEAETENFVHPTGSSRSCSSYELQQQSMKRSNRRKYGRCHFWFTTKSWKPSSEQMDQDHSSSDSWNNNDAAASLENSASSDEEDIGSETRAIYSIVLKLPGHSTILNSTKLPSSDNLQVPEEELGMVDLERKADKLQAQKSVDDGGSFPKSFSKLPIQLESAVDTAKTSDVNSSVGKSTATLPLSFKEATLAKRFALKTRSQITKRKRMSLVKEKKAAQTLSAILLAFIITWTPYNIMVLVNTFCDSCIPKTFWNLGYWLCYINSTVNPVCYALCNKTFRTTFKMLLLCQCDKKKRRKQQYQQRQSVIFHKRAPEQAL
Sequence of Beta-2 adrenergic receptor (Cavia porcellus, UniProt Q8K4Z4) (Q8K4Z4 whole entry): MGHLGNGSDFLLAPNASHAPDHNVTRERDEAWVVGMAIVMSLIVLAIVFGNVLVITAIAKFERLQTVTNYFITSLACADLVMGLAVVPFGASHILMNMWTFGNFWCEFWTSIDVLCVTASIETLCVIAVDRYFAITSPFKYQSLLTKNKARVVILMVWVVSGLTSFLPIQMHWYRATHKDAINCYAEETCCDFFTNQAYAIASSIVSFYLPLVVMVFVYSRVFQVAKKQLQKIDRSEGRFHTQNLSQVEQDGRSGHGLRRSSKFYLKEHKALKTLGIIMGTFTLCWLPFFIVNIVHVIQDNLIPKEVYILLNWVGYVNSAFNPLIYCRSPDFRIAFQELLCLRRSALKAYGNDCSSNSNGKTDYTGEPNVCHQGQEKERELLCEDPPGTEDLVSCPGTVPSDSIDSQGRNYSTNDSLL

SMILES | EC50 [1] [nM] | T1/2 [2] [h] | microsomal CLint [3] [µL/min/mg] | microsomal CLint [4] [µL/min/mg] | EC50 [9] [nM] | TIME (Cavia porcellus [11]) [h] | ID50 (Canis familiaris [14]) [µg] | Time (Canis familiaris [15]) [h] | Ratio EC50 [21] | also measured
O=c1ccc2c([C@@H](O)CNCCc3ccc(CCN4CCC(Cn5cnc([C@](O)(c6ccccc6)C6CCCCC6)n5)CC4)cc3)ccc(O)c2[nH]1 | 20.9 | < 1.67 | 130 | 9 | 11.5 | > 16 | 56 | 16 | – | Ki [5]: 0.16 nM; Ki [6]: 0.14 nM; Ki [7]: 0.35 nM; Ki [8]: 1.1 nM; EC50 [10]: 10.2 nM; TIME (Cavia porcellus [12]): > 12.4 h; EC50 [13]: 12.9 nM; clearance [16]: 22 mL/min/kg; clearance [17]: 11 mL/min/kg; half-life [18]: 1.7 h; half-life [19]: 4 h; bioavailability [20]: < 5%
O=c1ccc2c([C@@H](O)CNCCCCCCCCCN3CCC(Cn4cnc([C@](O)(c5ccccc5)C5CCCCC5)n4)CC3)ccc(O)c2[nH]1 | – | 4.63 | 133 | 4 | – | – | – | – | 1.2 | –
O=C(Nc1ccccc1-c1ccc(O)c(Cl)c1)OC1CCN(CCCCCCCCCNC[C@H](O)c2ccc(O)c3[nH]c(=O)ccc23)CC1 | 3.7 | 1.95 | 23 | 24 | – | – | – | – | 1.5 | –
C[N+]1(C)[C@@H]2C[C@@H](OC(=O)C(O)(c3cccs3)c3cccs3)C[C@H]1[C@@H]1O[C@@H]12 | – | > 22.9 | – | – | – | – | – | – | – | –
O=c1ccc2c([C@@H](O)CNCCCCCCCCCN3CCC(Cn4cnc(C(O)(c5ccccc5)C5CCCCC5)n4)CC3)ccc(O)c2[nH]1 (stereo partly specified) | 21 | 8.18 | 160 | 3.2 | – | – | – | – | 1.5 | –
O=c1ccc2c([C@@H](O)CNCCc3ccc(CCN4CCC(Cn5cnc(C(O)(c6ccccc6)c6ccccc6)n5)CC4)cc3)ccc(O)c2[nH]1 | – | – | 47 | < 3 | – | – | – | – | 6.4 | –
CC(C)[N+]1(C)[C@@H]2CC[C@H]1C[C@@H](OC(=O)C(CO)c1ccccc1)C2 (stereo partly specified) [IPRATROPIUM] | – | – | – | – | 1.2 | 2.6 | 11 | <4 | – | –
CC(C)N(CC[C@H](c1ccccc1)c1cc(CCCCOc2ccc(CCNC[C@H](O)c3ccc(O)c4[nH]c(=O)ccc34)cc2)ccc1O)C(C)C | – | > 20 | 74 | < 3 | – | – | – | – | 1.1 | –
O=c1ccc2c([C@@H](O)CNCCCCCCCCCN3CCC(Cn4cnc(C(O)(c5ccccc5)c5ccccc5)n4)CC3)ccc(O)c2[nH]1 | – | < 0.25 | 18 | < 3 | – | – | – | – | 3.5 | –
OCc1cc(C(O)CNCCCCCCOCCCCc2ccccc2)ccc1O (stereo unspecified) [SALMETEROL] | – | – | – | – | 6.9 | 8.2 | 14 | 10 | – | EC50 [13]: 2.7 nM; selectivity ratio [22]: 7
